Measured values: ChEMBL document CHEMBL1122803, “Folate antagonists. 22. Antimalarial and antibacterial effects of 2,4-diamino-6-quinazolinesulfonamides” (1984)

Test system: Plasmodium berghei
Assay: Antimalarial activity as survivor numbers at day 60 for drug-sensitive Plasmodium berghei infected mice (Mus musculus) after 72 hr
Type: functional
Summary of the method: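 Normal drug-sensitive P. berghei infection in mice. A single subcutaneous dose was given 72 h postinfection, dissolved or suspended in sesame or peanut oil. Groups were five animals (ten where indicated). Mice alive at 60 days postinfection were counted as "cured", without subinoculation confirmation. Toxic deaths on days 2–5 were recorded separately.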

Nc1nc(N)c2cc(S(=O)(=O)c3ccc4ccccc4c3)ccc2n1
survivors at day 60: 5
